A selection: hits, their analogues and other compounds. The true share with any hit is near 2.5%.
Rce1 inh – yeast Rce1p protease inhibitors, primary screen, biochemical, fluorescence, cell-free homogeneous. CAAX prenyl protease 2 (Saccharomyces cerevisiae (strain ATCC 204508 / S288c)), Q03530. yeast membranes, quenched prenylated peptide cleavage fluorescence. calls only. hit rate 0.27% among 290,000;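 active = fall in fluorescence gain of 50% or more versus controls, with final raw signal at or below 3038400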;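 note: plate controls were neutral control wells for no effect and wells lacking membranes for full effect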
Target sequence (Q03530 whole entry, looked up): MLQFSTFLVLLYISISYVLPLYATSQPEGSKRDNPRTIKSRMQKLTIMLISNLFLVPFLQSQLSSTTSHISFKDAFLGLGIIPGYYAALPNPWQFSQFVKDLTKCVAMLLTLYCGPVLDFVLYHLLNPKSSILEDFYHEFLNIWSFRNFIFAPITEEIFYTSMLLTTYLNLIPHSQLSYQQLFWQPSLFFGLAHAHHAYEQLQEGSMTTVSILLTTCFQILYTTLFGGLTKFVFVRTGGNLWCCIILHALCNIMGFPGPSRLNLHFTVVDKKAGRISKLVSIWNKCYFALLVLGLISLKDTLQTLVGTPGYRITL
T cell modulator – modulators of CD8 T cell-vesicle binding, primary screen, mouse 2C CD8+ T cells, flow cytometry. 2C CD8+ T cell-vesicle binding; stronger effect = lower value. response (vesicle binding), % at 7 µM. hit rate 0.068% among 330,000. AID 2052, 2009;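 active = response, share of CD8 T cells binding vesicles, and their 90th percentile fluorescence all below set limits, cut at about 80% in these data, passing the limit was not always enough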;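 note: values below 100% mean blocked vesicle binding to the CD8+ T cells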
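Assay system – 2C mouse CD8+ T cells · Also added – QL9-loaded Drosophila micro-vesicles · Timing – Cell–vesicle co-incubation 1.5 h at 37 °C, staining 20 min on ice · Signal – flow cytometry of vesicle-bound cells · Measure – percent CD8+ FL2 mean versus row control · Controls – Peptide-free naked vesicles (low) and QL9 vesicles with 0.7% DMSO vehicle (high)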
UCH37 DUB inh – inhibitors of human UCH37 deubiquitinase, primary screen, biochemical, Ub-AMC cleavage, fluorescence; Ubiquitin carboxyl-terminal hydrolase isozyme L5 (Homo sapiens), Q9Y5K5; purified proteasome/UCH37; inhibition, % (concentration not given with the values); hit rate 0.33% among 330,000; AID 588478, 2011;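 active = mean inhibition over replicate wells above about 20%, limit read from the data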;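 note: 0% = compound-free wells with enzyme and 100% = wells lacking proteasome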
Target sequence (Q9Y5K5 whole entry, looked up): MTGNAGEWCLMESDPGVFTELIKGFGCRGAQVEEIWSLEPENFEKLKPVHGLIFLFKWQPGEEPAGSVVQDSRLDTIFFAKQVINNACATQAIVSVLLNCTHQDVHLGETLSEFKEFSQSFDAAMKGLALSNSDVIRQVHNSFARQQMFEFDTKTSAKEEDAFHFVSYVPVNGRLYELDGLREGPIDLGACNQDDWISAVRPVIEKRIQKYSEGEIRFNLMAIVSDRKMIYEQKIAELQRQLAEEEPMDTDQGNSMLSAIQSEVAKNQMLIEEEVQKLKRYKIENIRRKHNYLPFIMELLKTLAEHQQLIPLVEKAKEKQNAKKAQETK
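assay system = human UCH37 enzyme supplied as purified proteasome complex | amount = proteasome at 0.15 nM in the dispensed enzyme solution | schedule = 30 min compound-proteasome preincubation then 25 min substrate reaction, room temperature | measured by = fluorescence, ex 355 nm, em 460 nm | benchmarks = no-proteasome wells (full inhibition) and compound-free wells (no inhibition)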
MEKK2wt PB1 HTS – modulators of MEK5 binding to wildtype MEKK2, primary screen, biochemical, multiplex bead flow cytometry, Alexa488-MEK5; Mitogen-activated protein kinase kinase kinase 2 (Homo sapiens), Q9Y2U5; Alexa488-MEK5 binding to MEKK2 WT; actives lie on both sides; binding response (% of control), % at 10 µM; hit rate 1.1% among 290,000; in the data active = binding response below about 67% or above about 130%
MEKK2mut PB1 HTS – MEK5 binding signal on mutant MEKK2 PB1, primary screen, biochemical, multiplex bead flow cytometry, Alexa488-MEK5. hit rate 0.35% among 290,000. Alexa488-MEK5 binding to MEKK2 mutant. percent response, % at 10 µM. AID 1530, 2009; in the data active = percent response above about 24%, passing the limit was not always enough
MEKK3 PB1 HTS – modulators of MEKK3-MEK5 PB1 binding, primary screen, biochemical, wildtype MEKK3, multiplex bead flow cytometry, Alexa488-MEK5. Mitogen-activated protein kinase kinase kinase 3 (Homo sapiens), Q99759. bead-based flow cytometry, Alexa488-MEK5 binding to MEKK3; actives lie on both sides; 0 = blocked by unlabeled MEK5, 100 = vehicle. binding response (% of control), % at 10 µM. hit rate 1.4% among 290,000;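 active = binding response more than 3 SD above or below the average of its plate-row segment, actives on both sides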;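 note: Alexa488 bead fluorescence after subtracting the streptavidin-only scavenger bead signal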
MEKK2wt confirm – modulators of MEK5 binding to wildtype MEKK2, confirmation, biochemical, single concentration, multiplex bead flow cytometry; shares compounds with MEKK3 PB1 HTS; Alexa488-MEK5 binding to MEKK2 WT; actives lie on both sides; binding response (% of control), % at 10 µM; hit rate 2.4% among 5,900; in the data active = binding response below about 16% or above about 210%; inactive = in between
MEKK2mut-MEK5 – mutant MEKK2 PB1-MEK5 binding signal retest – biochemical, single concentration, multiplex bead flow cytometry, confirmation; percent response, % at 10 µM; AID 1893, 2009; hit rate 2% among 5,900; Alexa488-MEK5 binding to MEKK2 mutant; shares compounds with MEKK3 PB1 HTS; in the data active = percent response mostly above about 71%, no sharp cut-off; inactive = mostly below about 38%;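 note: higher means compound restores mutant binding toward wildtype level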
MEKK3 confirm – MEKK3 wild-type PB1 binding to MEK5, inhibitors, confirmation, biochemical, bead multiplex flow cytometry, single concentration, wildtype. shares compounds with MEKK3 PB1 HTS. Alexa488-MEK5 binding to MEKK3; stronger effect = lower value. binding response (% of control), % at 10 µM. hit rate 1.8% among 5,900;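 active = binding response below 72% of control, or above a set upper limit, though filed actives all read lower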;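 note: 100% = DMSO only wells and 0% = binding blocked by excess unlabeled MEK5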
An asterisk follows results filed as active; i = inactive; nt = not tested or not shown; + = active, no number; [ ] = dose if it differs, or a comment.

SMILES	Rce1 inh	T cell modulator	UCH37 DUB inh	MEKK2wt PB1 HTS	MEKK2mut PB1 HTS	MEKK3 PB1 HTS	MEKK2wt confirm	MEKK2mut-MEK5	MEKK3 confirm
COc1cc2c3nnc(-c4ccc(F)cc4)c-3cn(Cc3ccc(F)cc3)c2cc1OC	i	484.9	-119.5	193.0*	36.0*	91.0	190.0	57.0	100.0
COc1ccc(C2/C=C\CN(C(=O)C3CC3)[C@H](Cc3ccccc3)C(=O)N2Cc2ccc(F)cc2)cc1 (stereo not given in full)	i	390.3	4.0	96.0	1.0	103.0	nt	nt	nt
CC(NC(=O)C(=O)NCCC1=CCCCC1)c1ccccc1 (stereo not given)	i	139.9	1.7	105.0	0.0	139.0*	98.0	-2.0	98.0
CCN(CC)c1ccc(/C=N/NS(=O)(=O)c2ccc(CNC(C)=O)cc2)cc1	i	210.3	nt	109.0	0.0	145.0*	98.0	-4.0	100.0
COc1ccc(C=NNc2ccc([N+](=O)[O-])cc2)cc1Cn1cc([N+](=O)[O-])cn1	nt	nt	0.9	nt	nt	nt	nt	nt	nt
COc1cc(/C=C/c2ccc3cccc(OC)c3n2)c(O)c([N+](=O)[O-])c1	i	296.4	-0.5	55.0*[inhibitor]	-15.0	50.0*[inhibitor]	94.0	-7.0	92.0
CC(=O)N=Cc1c(C)c(C#N)c(=O)n(C)c1O	i	251.7	2.3	105.0	9.0	104.0	nt	nt	nt
O=C(CSC1=Nc2ccccc2C2=NC(c3ccccc3)C(=O)N12)NC1CCCCC1 (stereo not given)	i	172.0	-175.6	125.0	6.0	124.0*	101.0	2.0	103.0
CC1=C(C)Cc2c(OC(=O)c3ccccc3)ccc(OC(=O)c3ccccc3)c2C1	i	863.5	nt	51.0	8.0	42.0*[inhibitor]	101.0	2.0	98.0
CN1CCN(NC(=S)NC(C)(C)CC(C)(C)C)CC1	i	270.9	1.3	77.0	-4.0	58.0*[inhibitor]	103.0	3.0	105.0
Cc1cc(C(=O)O)ccc1-c1ccc(C=Nn2cnnc2)o1	nt	nt	-35.4	nt	nt	nt	nt	nt	nt
CCOc1ccccc1CN1C(=O)c2ccccc2C1C(=O)NC(C)CC (stereo not given)	i	334.4	-0.4	123.0	5.0	128.0*	97.0	-7.0	97.0
COc1ccc(OC)c(NC(=O)c2nc3ccccc3s2)c1	i	674.7	-5.7	3.0*[inhibitor]	2.0	3.0*[inhibitor]	111.0	6.0	109.0
CCC(C)NC(=O)c1c(N)n(N=Cc2ccccn2)c2nc3ccccc3nc12 (stereo not given)	nt	nt	-29.1	nt	nt	nt	nt	nt	nt
Cc1ccsc1C=NNC(=O)c1nnn(-c2nonc2N)c1C	nt	nt	-2.0	nt	nt	nt	nt	nt	nt
COc1ccc(C=NNC(=O)c2ccc(CN3c4cccc5cccc(c45)S3(=O)=O)cc2)cc1	nt	nt	-334.3	nt	nt	nt	nt	nt	nt
Cc1ccccc1NC(=S)NN=C1CC(C)(C)Oc2ccc(O)cc21	nt	nt	-34.3	nt	nt	nt	nt	nt	nt
NC1=NC[C@H](Cc2ccc(O)cc2)N1CCc1cccc2ccccc12	i	586.0	0.4	152.0*	50.0*	116.0	150.0	25.0	98.0
CNCc1ccccc1Sc1cccc2ccccc12	i	252.7	0.6	122.0	2.0	154.0*	125.0	12.0	104.0
COc1cc(-c2n[nH]c(=S)n2-c2cc(C(F)(F)F)ccc2Cl)cc(OC)c1OC	i	0.0	-1.1	108.0	0.0	144.0*	100.0	-3.0	103.0
CCOC(=O)Cn1cc(/C=C/[N+](=O)[O-])c2ccccc21	i	311.9	4.3	97.0	2.0	101.0	nt	nt	nt
CC1(C)CC(=O)C2=C(C1)Nc1[nH]c(=S)[nH]c(=O)c1C2c1ccccc1 (stereo not given)	i	333.1	-2.9	102.0	-1.0	106.0	nt	nt	nt
Fc1ccc(CON=C2CCCc3nonc32)cc1	nt	nt	1.1	nt	nt	nt	nt	nt	nt
C=CCn1c(SCC(=O)N2N=C(c3ccco3)CC2c2ccco2)nnc1-c1ccncc1 (stereo not given)	i	202.2	3.0	94.0	-1.0	66.0*[inhibitor]	113.0	12.0	106.0
CC(=NNC(=O)c1cccs1)C(C)(C)C	nt	nt	3.3	nt	nt	nt	nt	nt	nt
SMILES	Rce1 inh	T cell modulator	UCH37 DUB inh	MEKK2wt PB1 HTS	MEKK2mut PB1 HTS	MEKK3 PB1 HTS	MEKK2wt confirm	MEKK2mut-MEK5	MEKK3 confirm
Cc1ccccc1NC(=O)C1CCCN1S(=O)(=O)c1ccc2c(c1)n(C)c(=O)c(=O)n2C (stereo not given)	i	915.9	1.4	97.0	-3.0	105.0	nt	nt	nt
CC(CC(=O)Nc1cccc(Cl)c1)=NNC(=O)Cc1ccc(Cl)cc1	nt	nt	1.8	nt	nt	nt	nt	nt	nt
Fc1ccccc1CNC(=S)Nc1cccc(C(F)(F)F)c1	i	254.6	2.9	99.0	-1.0	134.0*	110.0	8.0	111.0
COc1ccc(C(=O)Nc2ccc(NC(=O)c3cccs3)cc2)cc1Cl	i	221.2	4.1	103.0	0.0	130.0*	96.0	-2.0	101.0
CCOCC(=O)Nc1nc2ccc(OC)cc2s1	i	270.4	2.6	89.0	-14.0	81.0*[inhibitor]	97.0	-3.0	96.0
CC(=NNC(=O)C(N)=O)c1cccc([N+](=O)[O-])c1	nt	nt	3.7	nt	nt	nt	nt	nt	nt
COc1ccc(-c2coc3cc(O)ccc3c2=O)cc1OC	i	402.7	-39.1	93.0	-7.0	90.0	nt	nt	nt
Nc1nnnn1N=Cc1ccccn1	nt	nt	1.5	nt	nt	nt	nt	nt	nt
O=C(NCC(=O)N(c1cccc(F)c1)C(C(=O)NC1CCCC1)c1cccnc1)c1cccs1 (stereo not given)	i	611.7	-0.6	115.0	1.0	129.0*	101.0	-4.0	100.0
NC1=NC[C@@H](Cc2ccc(O)cc2)N1CCc1cccc2ccccc12	i	137.0	1.5	111.0	6.0	99.0	nt	nt	nt

High-throughput results deposited in PubChem BioAssay by several laboratories.
